Assay results as given in ChEMBL document CHEMBL1153726, “Synthesis and anticancer activity of sclerophytin-inspired hydroisobenzofurans” (Bioorg Med Chem Lett, 2009).

Key:
Type in all cases: functional
[1] = test system: SNB-75; assay: Growth inhibition of human SNB75 cells at 10 nM after 96 hrs by MTT assay; parameters: scale not given: the % may be the effect or the level left
[2] = test system: SN12C; assay: Growth inhibition of human SN12C cells at 10 uM after 96 hrs by MTT assay; parameters: scale not given: the % may be the effect or the level left
[3] = test system: SNB-19; assay: Growth inhibition of human SNB19 cells at 100 nM after 96 hrs by MTT assay; parameters: scale not given: the % may be the effect or the level left
[4] = test system: M14; assay: Growth inhibition of human M14 cells at 1 uM after 96 hrs by MTT assay; parameters: scale not given: the % may be the effect or the level left
[5] = test system: OVCAR-4; assay: Growth inhibition of human OVCAR4 cells at 10 nM after 96 hrs by MTT assay; parameters: scale not given: the % may be the effect or the level left
[6] = test system: IGROV-1; assay: Growth inhibition of human IGROV1 cells at 100 nM after 96 hrs by MTT assay; parameters: scale not given: the % may be the effect or the level left
[7] = test system: SNB-19; assay: Growth inhibition of human SNB19 cells at 10 nM after 96 hrs by MTT assay; parameters: scale not given: the % may be the effect or the level left
[8] = test system: OVCAR-5; assay: Growth inhibition of human OVCAR5 cells at 1 uM after 96 hrs by MTT assay; parameters: scale not given: the % may be the effect or the level left
[9] = test system: NCI-H226; assay: Growth inhibition of human NCI-H226 cells after 96 hrs by MTT assay; conditions: NCI-H226, 96 h
Procedure, shortened: (§1)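 Run in the NCI 60 human tumour cell line panel as a five-dose assay. GI50 and LC50 were reported for each cell line.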

[10] = test system: EKVX; assay: Growth inhibition of human EKVX cells at 100 nM after 96 hrs by MTT assay; parameters: scale not given: the % may be the effect or the level left
[11] = test system: NCI-H322M; assay: Growth inhibition of human NCI-H322M cells at 1 uM after 96 hrs by MTT assay; parameters: scale not given: the % may be the effect or the level left
[12] = test system: KM12; assay: Growth inhibition of human KM12 cells at 10 uM after 96 hrs by MTT assay; parameters: scale not given: the % may be the effect or the level left
[13] = test system: NCI-H23; assay: Growth inhibition of human NCI-H23 cells at 1 uM after 96 hrs by MTT assay; parameters: scale not given: the % may be the effect or the level left
[14] = test system: NCI-H322M; assay: Growth inhibition of human NCI-H322M cells at 1 nM after 96 hrs by MTT assay; parameters: scale not given: the % may be the effect or the level left
[15] = test system: NCI/ADR-RES; assay: Growth inhibition of human NCI/ADR-RES cells at 1 uM after 96 hrs by MTT assay; parameters: scale not given: the % may be the effect or the level left
[16] = test system: SK-MEL-5; assay: Growth inhibition of human SK-MEL-5 cells at 1 nM after 96 hrs by MTT assay; parameters: scale not given: the % may be the effect or the level left
[17] = test system: UACC-62; assay: Growth inhibition of human UACC62 cells at 10 uM after 96 hrs by MTT assay; parameters: scale not given: the % may be the effect or the level left
[18] = test system: T47D; assay: Growth inhibition of human T47D cells at 10 nM after 96 hrs by MTT assay; parameters: scale not given: the % may be the effect or the level left
[19] = test system: UACC-257; assay: Growth inhibition of human UACC257 cells at 100 nM after 96 hrs by MTT assay; parameters: scale not given: the % may be the effect or the level left
[20] = test system: SN12C; assay: Growth inhibition of human SN12C cells at 1 nM after 96 hrs by MTT assay; parameters: scale not given: the % may be the effect or the level left
[21] = test system: SR; assay: Growth inhibition of human SR cells at 1 nM after 96 hrs by MTT assay; parameters: scale not given: the % may be the effect or the level left
[22] = test system: MDA-MB-435; assay: Growth inhibition of human MDA-MB-435 cells at 1 nM after 96 hrs by MTT assay; parameters: scale not given: the % may be the effect or the level left
[23] = test system: MDA-MB-468; assay: Growth inhibition of human MDA-MB-468 cells at 100 nM after 96 hrs by MTT assay; parameters: scale not given: the % may be the effect or the level left
[24] = test system: DU-145; assay: Growth inhibition of human DU145 cells at 1 uM after 96 hrs by MTT assay; parameters: scale not given: the % may be the effect or the level left
[25] = test system: TK-10; assay: Growth inhibition of human TK10 cells at 100 nM after 96 hrs by MTT assay; parameters: scale not given: the % may be the effect or the level left
[26] = test system: HOP-62; assay: Growth inhibition of human HOP62 cells at 10 uM after 96 hrs by MTT assay; parameters: scale not given: the % may be the effect or the level left
[27] = test system: HL-60(TB); assay: Growth inhibition of human HL-60(TB) cells at 1 uM after 96 hrs by MTT assay; parameters: scale not given: the % may be the effect or the level left
[28] = test system: OVCAR-4; assay: Growth inhibition of human OVCAR4 cells at 100 nM after 96 hrs by MTT assay; parameters: scale not given: the % may be the effect or the level left
[29] = test system: HCT-15; assay: Growth inhibition of human HCT15 cells at 10 nM after 96 hrs by MTT assay; parameters: scale not given: the % may be the effect or the level left
[30] = test system: SF-295; assay: Growth inhibition of human SF295 cells at 10 nM after 96 hrs by MTT assay; parameters: scale not given: the % may be the effect or the level left
[31] = test system: COLO 205; assay: Growth inhibition of human COLO205 cells at 100 nM after 96 hrs by MTT assay; parameters: scale not given: the % may be the effect or the level left
[32] = Growth inhibition of human RPMI8266 cells at 10 nM after 96 hrs by MTT assay; parameters: scale not given: the % may be the effect or the level left
[33] = test system: SNB-75; assay: Growth inhibition of human SNB75 cells at 1 uM after 96 hrs by MTT assay; parameters: scale not given: the % may be the effect or the level left
[34] = test system: MDA-MB-231; assay: Growth inhibition of human MDA-MB-231 cells at 1 nM after 96 hrs by MTT assay; parameters: scale not given: the % may be the effect or the level left
[35] = test system: 786-0; assay: Growth inhibition of human 786-0 cells at 10 nM after 96 hrs by MTT assay; parameters: scale not given: the % may be the effect or the level left
[36] = test system: HCT-15; assay: Growth inhibition of human HCT15 cells at 10 uM after 96 hrs by MTT assay; parameters: scale not given: the % may be the effect or the level left
[37] = test system: NCI-H226; assay: Growth inhibition of human NCI-H226 cells at 10 nM after 96 hrs by MTT assay; parameters: scale not given: the % may be the effect or the level left
[38] = test system: MOLT-4; assay: Growth inhibition of human MOLT4 cells at 10 nM after 96 hrs by MTT assay; parameters: scale not given: the % may be the effect or the level left
[39] = test system: M14; assay: Growth inhibition of human M14 cells after 96 hrs by MTT assay; conditions: M14, 96 h; procedure, shortened: as §1
[40] = test system: SK-MEL-2; assay: Growth inhibition of human SK-MEL-2 cells at 10 nM after 96 hrs by MTT assay; parameters: scale not given: the % may be the effect or the level left
[41] = test system: CAKI-1; assay: Growth inhibition of human Caki1 cells at 10 uM after 96 hrs by MTT assay; parameters: scale not given: the % may be the effect or the level left
[42] = test system: BT-549; assay: Growth inhibition of human BT549 cells at 10 uM after 96 hrs by MTT assay; parameters: scale not given: the % may be the effect or the level left
[43] = test system: M14; assay: Growth inhibition of human M14 cells at 10 nM after 96 hrs by MTT assay; parameters: scale not given: the % may be the effect or the level left
[44] = test system: NCI-H226; assay: Growth inhibition of human NCI-H226 cells at 1 uM after 96 hrs by MTT assay; parameters: scale not given: the % may be the effect or the level left
[45] = test system: NCI/ADR-RES; assay: Growth inhibition of human NCI/ADR-RES cells at 1 nM after 96 hrs by MTT assay; parameters: scale not given: the % may be the effect or the level left
[46] = test system: HCT-116; assay: Growth inhibition of human HCT116 cells at 10 nM after 96 hrs by MTT assay; parameters: scale not given: the % may be the effect or the level left
[47] = test system: UACC-62; assay: Growth inhibition of human UACC62 cells at 1 nM after 96 hrs by MTT assay; parameters: scale not given: the % may be the effect or the level left
[48] = test system: TK-10; assay: Growth inhibition of human TK10 cells at 10 uM after 96 hrs by MTT assay; parameters: scale not given: the % may be the effect or the level left
[49] = test system: HOP-92; assay: Growth inhibition of human HOP92 cells at 1 uM after 96 hrs by MTT assay; parameters: scale not given: the % may be the effect or the level left
[50] = read-out: LC50 (the source's name)
[51] = read-out: Log10GI50 (converted)
[52] = read-out: Log10LC50 (converted)

Structure (SMILES): C=C(C)[C@H]1CC=C(C)C2=CO[C@@H](c3ccccc3F)[C@@H]21
- Activity [1]: 81%
- Activity [2]: 100.7%
- Activity [3]: 88%
- Activity [4]: 43%
- Activity [5]: 86%
- Activity [6]: 83%
- Activity [7]: 89%
- Activity [8]: 126%
- GI50 ([9]; read-out: GI50): 3.82 µM
- CC50 [9, 50]: 50.6 µM
- GI50 [9, 51]: 3.8 µM
- CC50 [9, 52]: 50.1 µM
- TGI ([9]; read-out: Log10TGI (converted)): 19.1 µM
- TGI ([9]; read-out: TGI): 18.9 µM
- Activity [10]: 80%
- Activity [11]: 49%
- Activity [12]: 85.93%
- Activity [13]: 34%
- Activity [14]: 95%
- Activity [15]: 26%
- Activity [16]: 91%
- Activity [17]: 54.63%
- Activity [18]: 89%
- Activity [19]: 81%
- Activity [20]: 85%
- Activity [21]: 83%
- Activity [22]: 92%
- Activity [23]: 57%
- Activity [24]: 37%
- Activity [25]: 92%
- Activity [26]: 108.33%
- Activity [27]: -40%
- Activity [28]: 76%
- Activity [29]: 95%
- Activity [30]: 92%
- Activity [31]: 92%
- Activity [32]: 56%
- Activity [33]: 35%
- Activity [34]: 101%
- Activity [35]: 92%
- Activity [36]: 103.41%
- Activity [37]: 89%
- Activity [38]: 100%
- GI50 ([39]; read-out: GI50): 6.51 µM
- CC50 [39, 50]: 45.6 µM
- GI50 [39, 51]: 6.46 µM
- CC50 [39, 52]: 45.7 µM
- TGI ([39]; read-out: Log10TGI (converted)): 20 µM
- TGI ([39]; read-out: TGI): 20.2 µM
- Activity [40]: 82%
- Activity [41]: -25%
- Activity [42]: 112.93%
- Activity [43]: 89%
- Activity [44]: 32%
- Activity [45]: 105%
- Activity [46]: 88%
- Activity [47]: 88%
- Activity [48]: 113.66%
- Activity [49]: -14%
